Most compounds without a hit are left out; they make up all but 2.8% or so of the library.
RBBP9 inh: human RBBP9 inhibitors, primary screen, biochemical, fluorescence polarization, FP-Rh probe, HTS. recombinant RBBP9. inhibition, % at 7.94 µM. 220,000 tested, 0.2% active;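 active = inhibition above the campaign mean of all tested compounds plus 3 SD, cut at about 14% in these data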
Target sequence (O75884 whole entry, looked up): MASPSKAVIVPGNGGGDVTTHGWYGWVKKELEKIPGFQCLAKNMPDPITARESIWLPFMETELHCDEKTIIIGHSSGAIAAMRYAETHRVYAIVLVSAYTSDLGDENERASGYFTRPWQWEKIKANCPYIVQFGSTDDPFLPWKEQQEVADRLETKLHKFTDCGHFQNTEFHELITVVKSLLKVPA
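system = RBBP9 protein | input = RBBP9 at 2.5 µM in dispensed solution, before mixing | measured by = fluorescence polarization (mP), excitation 525 nm, emission 598 nm | incubation = enzyme-compound preincubation 30 min, then probe labeling 45 min, 25 °C | buffer or medium = Tris-NaCl-Pluronic buffer, pH 8.0 | compound = single dose 7.94 µM | also added = FP-Rh probe, 375 nM dispensing solution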
eIF4E-4G inh: eIF4E–eIF4G protein interaction inhibitors, primary screen, biochemical, uHTS, TR-FRET, eIF4GI fragment; AID 782, 2007; TR-FRET eIF4E-eIF4GI(517-606) binding, 2 h; 220,000 tested, 0.37% active; Eukaryotic translation initiation factor 4E (Mus musculus) + Eukaryotic translation …; inhibition, % at 21.7 µM
14-3-3 Bad PPI: inhibitors of 14-3-3 zeta/Bad binding, primary screen, biochemical, TR-FRET, bovine 14-3-3 zeta; TR-FRET 14-3-3zeta/Dy647-pBad peptide displacement, 1 h; inhibition, % at 21.7 µM; 220,000 tested, 0.71% active; AID 781, 2007;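 active = inhibition above about 70%, limit read from the data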
Wee1 degr inh: Wee1 degradation inhibitors, primary screen, cell-based, HeLa, Wee1K328M-luciferase, luminescence; HeLa Luc-Wee1K328M stability; 100% = proteasome inhibitor MG132 effect; Wee1-like protein kinase (Homo sapiens), P30291; reporter increase, % at 5 µM; 220,000 tested, 1.2% active;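 active = activation above the mean of all tested compounds plus 3 SD, set per screening run, cut at about 8.8% in these data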;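 note: cells exposed to compound for 20 h before luminescence read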
p47phox inh: p47phox/p22phox peptide binding inhibitors, primary screen, biochemical, uHTS, NADPH oxidase regulatory subunit. Neutrophil cytosol factor 1 (Homo sapiens), P14598. fluorescence polarization, 2 h. inhibition, % at 24.7 µM. 220,000 tested, 0.53% active
Target sequence (P14598 whole entry, looked up): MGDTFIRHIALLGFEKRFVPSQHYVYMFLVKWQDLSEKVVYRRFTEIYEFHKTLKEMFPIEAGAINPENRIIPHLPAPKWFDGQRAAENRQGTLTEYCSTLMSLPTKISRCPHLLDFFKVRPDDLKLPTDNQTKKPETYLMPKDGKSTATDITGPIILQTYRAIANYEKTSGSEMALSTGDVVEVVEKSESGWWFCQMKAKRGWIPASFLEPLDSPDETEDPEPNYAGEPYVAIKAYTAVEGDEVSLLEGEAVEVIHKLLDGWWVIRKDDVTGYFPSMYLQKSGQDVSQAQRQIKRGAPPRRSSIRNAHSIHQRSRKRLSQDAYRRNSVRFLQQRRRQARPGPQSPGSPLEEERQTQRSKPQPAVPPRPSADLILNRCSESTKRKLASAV
Wee1 degr conf: Wee1 degradation inhibitors, confirmation, cell-based, HeLa, Wee1K328M-luciferase, luminescence, triplicate; 1,100 tested, 4% active; HeLa Luc-Wee1K328M degradation; vehicle 0%, proteasome-blocked wells 100%; shares compounds with Wee1 degr inh; activation, % at 5 µM; in the data active = activation above about 8.9%
Hits are given with their value.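 Rule for the calls, unless noted: active = inhibition above about 30% (limit read from the data); inactive = the rest.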

What do the screens show for `O=C(NCc1ccc(OC(F)(F)F)cc1)C12CN(Cc3ccccc3)CC1C(c1cccc([N+](=O)[O-])c1)=NO2` (stereo unspecified)?
RBBP9 inh: inactive; eIF4E-4G inh: inactive; 14-3-3 Bad PPI: inactive; Wee1 degr inh: 26; p47phox inh: inactive; Wee1 degr conf: inactive

How did O=C1CC(c2ccc(Cl)cc2)SC(N(c2ccccc2)c2ccccc2)=N1 (stereo unspecified) do in these assays?
RBBP9 inh: inactive; eIF4E-4G inh: inactive; 14-3-3 Bad PPI: inactive; Wee1 degr inh: inactive; p47phox inh: inactive

How did Cn1cc(Br)c(C(=O)NC2C3CC4CC(C3)CC2C4)n1 (stereo unspecified) do in these assays?
RBBP9 inh: inactive; eIF4E-4G inh: inactive; 14-3-3 Bad PPI: inactive; Wee1 degr inh: 12; p47phox inh: inactive; Wee1 degr conf: inactive

How did O=C(C1=C[C@@H](c2coc3ccccc3c2=O)C[C@@H](OCc2ccc(CO)cc2)O1)N1CCN(Cc2ccc3c(c2)OCO3)CC1 do in these assays?
RBBP9 inh: inactive; eIF4E-4G inh: inactive; 14-3-3 Bad PPI: inactive; Wee1 degr inh: 23; p47phox inh: inactive; Wee1 degr conf: inactive

What do the screens show for `CN1CCN(S(=O)(=O)c2cccs2)CC1`?
RBBP9 inh: inactive; eIF4E-4G inh: inactive; 14-3-3 Bad PPI: inactive; Wee1 degr inh: inactive; p47phox inh: inactive

What do the screens show for `O=c1nc(N2CCOCC2)ccn1-c1nc(-c2ccccc2)sc1-c1ccccc1`?
RBBP9 inh: inactive; eIF4E-4G inh: inactive; 14-3-3 Bad PPI: inactive; Wee1 degr inh: inactive; p47phox inh: inactive

Results for CC(C)C(OC(=O)c1cccc(S(=O)(=O)NCC(F)(F)F)c1)C(=O)NC(N)=O (stereo unspecified) ?
RBBP9 inh: inactive; eIF4E-4G inh: inactive; 14-3-3 Bad PPI: inactive; Wee1 degr inh: inactive; p47phox inh: inactive

How did Nc1c(C(=O)O)sc2nc(-c3ccccc3)cc(-c3ccccc3)c12 do in these assays?
RBBP9 inh: inactive; eIF4E-4G inh: inactive; 14-3-3 Bad PPI: inactive; Wee1 degr inh: 11; p47phox inh: inactive; Wee1 degr conf: inactive

What do the screens show for `O=C(c1ccco1)N1CCCN(Cc2cn[nH]c2-c2ccc(-c3ccccc3)cc2)CC1`?
RBBP9 inh: inactive; eIF4E-4G inh: inactive; 14-3-3 Bad PPI: inactive; Wee1 degr inh: inactive; p47phox inh: inactive

Results for COc1ccc(C(=O)COc2ccc(F)cc2)c(O)c1 ?
RBBP9 inh: inactive; eIF4E-4G inh: inactive; 14-3-3 Bad PPI: inactive; Wee1 degr inh: 18; p47phox inh: inactive; Wee1 degr conf: inactive

What do the screens show for `O=C(O)CCC(CNS(=O)(=O)c1ccccc1)C(F)(F)F` (stereo unspecified)?
RBBP9 inh: inactive; eIF4E-4G inh: inactive; 14-3-3 Bad PPI: inactive; Wee1 degr inh: inactive; p47phox inh: inactive

Results for CCN1CCN(S(=O)(=O)c2cc(OC)ccc2OC)CC1 ?
RBBP9 inh: inactive; eIF4E-4G inh: inactive; 14-3-3 Bad PPI: inactive; Wee1 degr inh: inactive; p47phox inh: inactive

Results for CC1(C)c2ccccc2-n2c1cc1oc(=O)cc(O)c1c2=O ?
RBBP9 inh: inactive; eIF4E-4G inh: inactive; 14-3-3 Bad PPI: inactive; Wee1 degr inh: 15; p47phox inh: inactive; Wee1 degr conf: inactive

What do the screens show for `Cc1ccc(C(=O)N2CCC3(CC2)Oc2ccc(F)cc2C(=O)C32CC(c3cccnc3)=NO2)s1` (stereo unspecified)?
eIF4E-4G inh: inactive; 14-3-3 Bad PPI: inactive; p47phox inh: inactive

What do the screens show for `O=C(O)/C=C/c1cnn(-c2ccccc2)c1`?
RBBP9 inh: inactive; eIF4E-4G inh: inactive; 14-3-3 Bad PPI: inactive; Wee1 degr inh: 15; p47phox inh: inactive; Wee1 degr conf: inactive

Results for Fc1ccccc1NC(=S)NCc1ccc2c(c1)OCO2 ?
RBBP9 inh: inactive; eIF4E-4G inh: inactive; 14-3-3 Bad PPI: inactive; Wee1 degr inh: inactive; p47phox inh: inactive

Results for COc1ccc(Cl)cc1N(CC(=O)NC(C)(C)C)S(=O)(=O)c1ccc(C)c([N+](=O)[O-])c1 ?
RBBP9 inh: inactive; eIF4E-4G inh: inactive; 14-3-3 Bad PPI: inactive; Wee1 degr inh: inactive; p47phox inh: inactive

Results for Cc1ccc(C2OC3=C(C(=O)CC(C)(C)C3)C(N)=C2C#N)o1 (stereo unspecified) ?
RBBP9 inh: inactive; eIF4E-4G inh: inactive; 14-3-3 Bad PPI: inactive; Wee1 degr inh: 15; p47phox inh: inactive; Wee1 degr conf: inactive

How did C/C(CC(=O)Nc1ccc2c(c1)OCO2)=N\NC(=O)C(c1ccccc1)c1ccccc1 do in these assays?
RBBP9 inh: inactive; eIF4E-4G inh: inactive; 14-3-3 Bad PPI: inactive; Wee1 degr inh: inactive; p47phox inh: inactive

How did CCCCOc1ccc(CNC(=O)NS(=O)(=O)c2ccc(OCC)cc2)cc1 do in these assays?
RBBP9 inh: inactive; eIF4E-4G inh: inactive; 14-3-3 Bad PPI: inactive; Wee1 degr inh: 13; p47phox inh: inactive; Wee1 degr conf: inactive

Results for O=C(NC1CCCC1)C1CCN(c2cnccn2)CC1 ?
RBBP9 inh: inactive; eIF4E-4G inh: inactive; 14-3-3 Bad PPI: inactive; Wee1 degr inh: inactive; p47phox inh: inactive

Results for CCn1cc(C(=O)OCC(=O)c2ccc(Cl)cc2)c(=O)c2ccc(C)nc21 ?
RBBP9 inh: inactive; eIF4E-4G inh: inactive; 14-3-3 Bad PPI: inactive; Wee1 degr inh: inactive; p47phox inh: inactive

Results for Cc1ccc(F)cc1NC(=O)CCC(=O)c1cccs1 ?
RBBP9 inh: inactive; Wee1 degr inh: inactive; p47phox inh: inactive

Results for O=C(NCc1ccco1)/C(=C\c1ccco1)NC(=O)c1cccs1 ?
RBBP9 inh: inactive; eIF4E-4G inh: inactive; 14-3-3 Bad PPI: inactive; Wee1 degr inh: 30; p47phox inh: inactive; Wee1 degr conf: inactive

What do the screens show for `COc1ccccc1N1CCN(Cc2cc(Br)c(O)c3ncccc23)CC1`?
RBBP9 inh: inactive; eIF4E-4G inh: inactive; 14-3-3 Bad PPI: inactive; Wee1 degr inh: inactive; p47phox inh: inactive

What do the screens show for `O=C(O)CCCn1cc(NC(=O)c2cccc(F)c2)cn1`?
RBBP9 inh: inactive; eIF4E-4G inh: inactive; 14-3-3 Bad PPI: inactive; Wee1 degr inh: 13; p47phox inh: inactive; Wee1 degr conf: inactive

Results for Cn1c2c(c(=O)n(C)c1=O)C(CC(=O)Nc1ccc(F)cc1)C(=O)N2 (stereo unspecified) ?
RBBP9 inh: inactive; eIF4E-4G inh: inactive; 14-3-3 Bad PPI: inactive; Wee1 degr inh: 11; p47phox inh: inactive; Wee1 degr conf: inactive
